ChEMBL document CHEMBL5696442, “Discovery of type II inhibitors of TGFβ-activated kinase 1 (TAK1) and mitogen-activated protein kinase kinase kinase kinase 2 (MAP4K2)” (J Med Chem, 2015)

Assays:
[1] = target: Mitogen-activated protein kinase 9 (Homo sapiens, UniProt P45984); assay: Inhibition of JNK2 Lys2 labeling site in human A-375 cells at 5 uM by KiNativ Profiling analysis relative to control; assay type: cell-based
[2] = target: Mitogen-activated protein kinase 14 (Homo sapiens, UniProt Q16539); assay: Inhibition of p38 alpha in human A-375 cells at 0.5 uM by KiNativ Profiling analysis relative to control; assay type: cell-based
[3] = target: Tyrosine-protein kinase CSK (Homo sapiens, UniProt P41240); assay: Inhibition of CSK (unknown origin) ACT labeling site by KiNativ Profiling analysis
[4] = target: Cyclin-dependent kinase 6 (Homo sapiens) (UniProt Q00534); assay: Inhibition of CDK6 Lys2 labeling site in human A-375 cells at 5 uM by KiNativ Profiling analysis relative to control; assay type: cell-based
Method in brief: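 Intact A375 melanoma cells were treated with compound at 5 or 0.5 μM, then lysed. Lysate kinases were labeled with a lysine-reactive ATP or ADP-biotin probe (KiNativ). Inhibition is read as protection of each kinase labeling site from probe labeling.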

[5] = target: eIF-2-alpha kinase GCN2 (Homo sapiens) (UniProt Q9P2K8); assay: Inhibition of GCN2 domain2 Lys2 labeling site in human A-375 cells at 5 uM by KiNativ Profiling analysis relative to control; assay type: cell-based
[6] = target: Ribosomal protein S6 kinase alpha-3 (Homo sapiens) (UniProt P51812); assay: Inhibition of RSK2 domain2 Lys2 labeling site in human A-375 cells at 5 uM by KiNativ Profiling analysis relative to control; assay type: cell-based
Method in brief: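 Live A375 melanoma cells treated with compound at 5 or 0.5 μM, then lysed. Lysate kinases were labeled with a lysine-reactive ATP or ADP-biotin probe. Inhibition was read as protection of labeling sites from the probe.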

[7] = target: Serine/threonine-protein kinase Nek6 (Homo sapiens) (UniProt Q9HC98); assay: Inhibition of NEK6 Lys2 labeling site in human A-375 cells at 0.5 uM by KiNativ Profiling analysis relative to control; assay type: cell-based
[8] = target: T1, Phosphatidylinositol 5-phosphate 4-kinase type-2 alpha (Homo sapiens) (UniProt P48426); assay: Inhibition of PIP4K2A ATP labeling site in human A-375 cells at 0.5 uM by KiNativ Profiling analysis relative to control; assay type: cell-based
T1 sequence (whole entry): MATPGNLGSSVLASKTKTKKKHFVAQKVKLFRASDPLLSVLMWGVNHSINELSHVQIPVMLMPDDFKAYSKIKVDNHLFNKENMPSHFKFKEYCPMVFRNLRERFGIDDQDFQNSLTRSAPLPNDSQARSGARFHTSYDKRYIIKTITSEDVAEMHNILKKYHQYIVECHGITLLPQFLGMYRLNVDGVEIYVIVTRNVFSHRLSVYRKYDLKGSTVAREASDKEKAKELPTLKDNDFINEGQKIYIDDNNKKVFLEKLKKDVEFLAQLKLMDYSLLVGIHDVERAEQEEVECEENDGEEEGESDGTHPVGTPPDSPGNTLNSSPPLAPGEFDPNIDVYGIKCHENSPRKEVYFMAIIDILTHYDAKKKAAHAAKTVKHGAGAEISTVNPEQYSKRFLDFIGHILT

[9] = target: T2, Phosphatidylinositol 5-phosphate 4-kinase type-2 gamma (Homo sapiens) (UniProt Q8TBX8); assay: Inhibition of PIP4K2C ATP labeling site harbouring VKELPTLK in human A-375 cells at 0.5 uM by KiNativ Profiling analysis relative to control; assay type: cell-based
T2 sequence (whole entry): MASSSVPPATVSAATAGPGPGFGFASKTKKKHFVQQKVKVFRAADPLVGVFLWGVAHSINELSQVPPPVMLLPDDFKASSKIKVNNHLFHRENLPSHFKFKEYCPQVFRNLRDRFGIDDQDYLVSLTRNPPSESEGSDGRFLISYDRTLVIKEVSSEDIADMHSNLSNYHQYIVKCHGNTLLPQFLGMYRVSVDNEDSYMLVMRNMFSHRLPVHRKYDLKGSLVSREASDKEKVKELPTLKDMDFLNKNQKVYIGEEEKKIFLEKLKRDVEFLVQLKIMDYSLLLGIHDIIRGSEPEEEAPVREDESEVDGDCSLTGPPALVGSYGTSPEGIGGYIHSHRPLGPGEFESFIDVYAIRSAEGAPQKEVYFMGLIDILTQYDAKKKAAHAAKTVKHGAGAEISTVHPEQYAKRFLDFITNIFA
Method in brief: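 Live A375 melanoma cells were treated with compound at 5 or 0.5 μM, then lysed. Lysates were labeled with a lysine-reactive ATP or ADP-biotin probe. Read-out was the compound's protection of kinase labeling sites from probe labeling (KiNativ).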

[10] = target: Dual specificity mitogen-activated protein kinase kinase 2 (Homo sapiens) (UniProt P36507); assay: Inhibition of MAP2K2 Lys2 labeling site in human A-375 cells at 0.05 uM by KiNativ Profiling analysis relative to control; assay type: cell-based
Chain of Dual specificity mitogen-activated protein kinase kinase 2 (Homo sapiens) (P36507 whole entry): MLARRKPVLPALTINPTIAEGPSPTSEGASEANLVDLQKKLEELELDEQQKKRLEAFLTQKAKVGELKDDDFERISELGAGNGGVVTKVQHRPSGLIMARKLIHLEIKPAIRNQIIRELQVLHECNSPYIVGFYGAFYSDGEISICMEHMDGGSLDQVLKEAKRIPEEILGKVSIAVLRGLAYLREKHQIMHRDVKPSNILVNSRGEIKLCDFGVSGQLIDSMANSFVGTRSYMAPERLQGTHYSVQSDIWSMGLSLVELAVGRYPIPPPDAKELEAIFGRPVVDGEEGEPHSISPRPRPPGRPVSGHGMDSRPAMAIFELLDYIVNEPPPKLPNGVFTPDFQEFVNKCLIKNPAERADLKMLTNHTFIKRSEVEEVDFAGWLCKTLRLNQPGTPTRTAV

Chain of eIF-2-alpha kinase GCN2 (Homo sapiens) (Q9P2K8 whole entry, the tested form may be a part): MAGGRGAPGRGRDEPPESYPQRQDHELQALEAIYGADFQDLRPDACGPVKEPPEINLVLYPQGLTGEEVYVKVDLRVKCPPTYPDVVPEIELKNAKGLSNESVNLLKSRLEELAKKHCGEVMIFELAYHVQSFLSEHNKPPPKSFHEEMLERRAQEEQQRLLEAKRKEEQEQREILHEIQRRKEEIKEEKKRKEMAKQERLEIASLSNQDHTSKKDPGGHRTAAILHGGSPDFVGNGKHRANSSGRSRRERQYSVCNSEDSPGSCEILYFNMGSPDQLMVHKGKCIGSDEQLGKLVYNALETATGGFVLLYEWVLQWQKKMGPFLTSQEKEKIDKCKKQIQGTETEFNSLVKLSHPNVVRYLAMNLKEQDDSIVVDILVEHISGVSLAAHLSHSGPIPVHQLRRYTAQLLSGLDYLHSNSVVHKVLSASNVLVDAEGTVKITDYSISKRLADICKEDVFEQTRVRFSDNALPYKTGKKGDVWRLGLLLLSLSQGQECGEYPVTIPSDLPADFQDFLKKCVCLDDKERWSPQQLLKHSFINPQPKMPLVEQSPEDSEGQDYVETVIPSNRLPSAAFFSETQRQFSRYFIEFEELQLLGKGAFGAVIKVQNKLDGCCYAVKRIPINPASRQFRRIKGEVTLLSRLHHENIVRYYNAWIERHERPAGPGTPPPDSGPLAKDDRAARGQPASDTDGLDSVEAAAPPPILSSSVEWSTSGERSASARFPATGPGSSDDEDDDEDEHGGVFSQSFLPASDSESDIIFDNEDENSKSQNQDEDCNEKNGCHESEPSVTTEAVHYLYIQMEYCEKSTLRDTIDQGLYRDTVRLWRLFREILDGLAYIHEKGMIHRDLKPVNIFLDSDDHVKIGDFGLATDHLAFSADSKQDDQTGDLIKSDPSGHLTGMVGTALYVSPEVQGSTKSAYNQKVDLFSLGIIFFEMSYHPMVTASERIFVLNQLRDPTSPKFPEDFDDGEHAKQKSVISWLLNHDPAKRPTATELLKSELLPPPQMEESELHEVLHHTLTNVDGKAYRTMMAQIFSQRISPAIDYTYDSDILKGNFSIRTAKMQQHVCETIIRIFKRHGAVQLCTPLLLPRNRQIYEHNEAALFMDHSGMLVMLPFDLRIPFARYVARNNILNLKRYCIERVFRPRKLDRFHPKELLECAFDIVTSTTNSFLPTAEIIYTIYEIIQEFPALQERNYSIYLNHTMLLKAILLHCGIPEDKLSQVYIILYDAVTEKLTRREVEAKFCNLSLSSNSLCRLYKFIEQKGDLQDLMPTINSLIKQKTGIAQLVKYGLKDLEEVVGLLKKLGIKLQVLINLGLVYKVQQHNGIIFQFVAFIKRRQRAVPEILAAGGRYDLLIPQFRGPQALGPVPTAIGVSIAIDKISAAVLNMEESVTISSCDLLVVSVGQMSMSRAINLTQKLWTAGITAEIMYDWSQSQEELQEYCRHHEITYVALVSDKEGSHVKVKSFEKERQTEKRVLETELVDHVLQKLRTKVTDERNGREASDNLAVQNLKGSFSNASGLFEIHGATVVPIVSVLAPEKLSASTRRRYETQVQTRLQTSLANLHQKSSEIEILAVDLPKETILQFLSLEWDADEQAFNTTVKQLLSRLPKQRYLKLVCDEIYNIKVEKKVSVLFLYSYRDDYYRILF
Chain of Serine/threonine-protein kinase Nek6 (Homo sapiens) (Q9HC98 whole entry): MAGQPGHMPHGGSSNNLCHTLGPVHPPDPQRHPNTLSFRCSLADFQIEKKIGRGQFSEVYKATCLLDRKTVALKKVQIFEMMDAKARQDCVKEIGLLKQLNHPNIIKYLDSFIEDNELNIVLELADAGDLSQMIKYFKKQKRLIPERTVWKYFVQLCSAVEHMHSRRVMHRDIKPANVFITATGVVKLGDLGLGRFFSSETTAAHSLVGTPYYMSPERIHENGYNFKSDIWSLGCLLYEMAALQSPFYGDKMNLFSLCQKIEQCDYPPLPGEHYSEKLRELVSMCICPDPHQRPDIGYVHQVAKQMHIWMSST
Chain of Mitogen-activated protein kinase 9 (P45984 whole entry, looked up): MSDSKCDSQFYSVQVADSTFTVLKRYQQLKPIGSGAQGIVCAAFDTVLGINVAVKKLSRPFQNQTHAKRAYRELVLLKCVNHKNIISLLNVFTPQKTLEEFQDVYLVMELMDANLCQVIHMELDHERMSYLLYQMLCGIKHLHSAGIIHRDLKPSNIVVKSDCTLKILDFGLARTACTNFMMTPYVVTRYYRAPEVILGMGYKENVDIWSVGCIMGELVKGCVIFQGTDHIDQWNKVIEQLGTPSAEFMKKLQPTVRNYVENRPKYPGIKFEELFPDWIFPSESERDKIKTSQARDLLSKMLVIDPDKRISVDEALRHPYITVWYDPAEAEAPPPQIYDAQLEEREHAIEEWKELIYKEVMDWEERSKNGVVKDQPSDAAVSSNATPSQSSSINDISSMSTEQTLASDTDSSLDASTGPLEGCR
Chain of Cyclin-dependent kinase 6 (Homo sapiens) (Q00534 whole entry): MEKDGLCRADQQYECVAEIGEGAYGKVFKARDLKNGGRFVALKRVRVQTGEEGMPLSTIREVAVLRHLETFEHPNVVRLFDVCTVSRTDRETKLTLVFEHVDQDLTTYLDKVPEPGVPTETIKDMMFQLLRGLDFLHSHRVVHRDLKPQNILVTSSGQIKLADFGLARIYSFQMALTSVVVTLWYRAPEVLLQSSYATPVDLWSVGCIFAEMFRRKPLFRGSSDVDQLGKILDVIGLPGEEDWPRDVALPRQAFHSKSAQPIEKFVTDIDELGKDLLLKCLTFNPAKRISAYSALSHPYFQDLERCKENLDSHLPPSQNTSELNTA
Chain of Mitogen-activated protein kinase 14 (Q16539 whole entry): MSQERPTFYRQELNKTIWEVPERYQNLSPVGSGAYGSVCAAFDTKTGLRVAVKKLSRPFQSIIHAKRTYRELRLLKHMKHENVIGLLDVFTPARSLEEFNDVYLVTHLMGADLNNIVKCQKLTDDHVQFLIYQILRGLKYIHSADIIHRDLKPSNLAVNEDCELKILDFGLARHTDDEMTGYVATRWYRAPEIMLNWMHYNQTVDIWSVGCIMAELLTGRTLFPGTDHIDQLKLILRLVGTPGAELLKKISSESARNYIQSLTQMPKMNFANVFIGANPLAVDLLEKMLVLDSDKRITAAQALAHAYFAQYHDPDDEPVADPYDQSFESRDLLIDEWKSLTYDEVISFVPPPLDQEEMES
Chain of Tyrosine-protein kinase CSK (P41240 whole entry): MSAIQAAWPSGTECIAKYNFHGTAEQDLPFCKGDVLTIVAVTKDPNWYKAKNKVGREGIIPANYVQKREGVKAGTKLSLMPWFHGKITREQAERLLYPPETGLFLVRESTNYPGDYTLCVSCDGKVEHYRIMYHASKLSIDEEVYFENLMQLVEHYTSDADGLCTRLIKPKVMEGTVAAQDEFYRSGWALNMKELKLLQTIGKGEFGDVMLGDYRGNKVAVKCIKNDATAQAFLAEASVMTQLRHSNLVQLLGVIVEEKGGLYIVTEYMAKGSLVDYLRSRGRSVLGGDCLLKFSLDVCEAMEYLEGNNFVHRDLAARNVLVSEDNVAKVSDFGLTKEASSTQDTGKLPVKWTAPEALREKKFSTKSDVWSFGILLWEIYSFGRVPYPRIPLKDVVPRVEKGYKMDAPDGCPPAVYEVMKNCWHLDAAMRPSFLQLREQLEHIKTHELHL
Chain of Ribosomal protein S6 kinase alpha-3 (Homo sapiens) (P51812 whole entry, the tested form may be a part): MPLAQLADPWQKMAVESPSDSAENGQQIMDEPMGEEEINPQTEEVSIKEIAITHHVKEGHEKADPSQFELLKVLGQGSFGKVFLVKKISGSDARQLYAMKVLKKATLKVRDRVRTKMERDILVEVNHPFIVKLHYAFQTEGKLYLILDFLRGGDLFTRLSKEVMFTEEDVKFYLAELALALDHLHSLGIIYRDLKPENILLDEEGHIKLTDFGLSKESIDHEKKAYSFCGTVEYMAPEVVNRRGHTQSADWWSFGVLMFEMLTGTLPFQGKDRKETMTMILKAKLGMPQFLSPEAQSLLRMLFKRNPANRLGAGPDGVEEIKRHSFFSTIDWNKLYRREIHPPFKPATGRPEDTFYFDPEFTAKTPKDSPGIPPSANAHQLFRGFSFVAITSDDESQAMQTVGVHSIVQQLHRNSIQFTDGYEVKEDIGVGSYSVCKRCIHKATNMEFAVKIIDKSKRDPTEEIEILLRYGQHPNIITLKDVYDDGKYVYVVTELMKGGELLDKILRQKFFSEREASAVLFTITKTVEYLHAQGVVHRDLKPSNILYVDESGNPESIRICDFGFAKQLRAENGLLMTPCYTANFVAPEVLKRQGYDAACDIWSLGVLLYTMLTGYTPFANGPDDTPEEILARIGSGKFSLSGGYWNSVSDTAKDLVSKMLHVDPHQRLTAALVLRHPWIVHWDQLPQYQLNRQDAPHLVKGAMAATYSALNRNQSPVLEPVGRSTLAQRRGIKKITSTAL

Structure (SMILES)	inhibition [1]	inhibition [2]	IC50 [3]	inhibition [4]	inhibition [5]	inhibition [6]	inhibition [7]	inhibition [8]	inhibition [9]	inhibition [10]
CCN1CCN(Cc2ccc(NC(=O)c3ccc(C)c(Oc4ccnc5[nH]ccc45)c3)cc2C(F)(F)F)CC1	90.3%	51.9%	0.0564 µM	6.8%	44.3%	14.4%	7.8%	-0.4%	-1.8%	6.1%
CCN1CCN(Cc2ccc(NC(=O)c3ccc(C)c(/C=C/c4cnc5[nH]ccc5c4OC)c3)cc2C(F)(F)F)CC1	76.9%	69.2%	0.0809 µM	-2.3%	83.3%	23.7%	10.7%	-5.5%	9.2%	-8.3%
